Assay type in all cases: functional
Test [1] relates to Mus musculus. In words: Compound was tested for Trypanocidal Activity in mice at 15 mg/kg; 10/10.
Test [2] relates to Mus musculus. Put plainly: Compound was tested for Trypanocidal Activity in mice at 2.5 mg/kg; 21/35.
Test [3] concerns Mus musculus. Put plainly: Compound was tested for Trypanocidal Activity in mice at 1.0 mg/kg; 0/10.
For test [4], the system named is Mus musculus. In words: Compound was tested for Trypanocidal Activity in mice at 25 mg/kg; 10/10.
The test system of test [5] is Mus musculus. Put plainly: Compound was tested for Trypanocidal Activity in mice at 1.5 mg/kg; 2/25.
Test [6] has as its system Mus musculus. Put plainly: Compound was tested for Trypanocidal Activity in mice at 4 mg/kg; 20/30.
Test [7] has as its system Mus musculus. Put plainly: Compound was tested for Trypanocidal Activity in mice at 60 mg/kg; 0/5.
Test [8] has as its system Mus musculus. In words: Compound was tested for Trypanocidal Activity in mice at 6 mg/kg; 26/30.
Test [9] is filed under the species Mus musculus. Put plainly: Effective dose against Trypanosoma brucei infection in mice. The method, boiled down:
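Female Swiss-Webster mice (20–25 g) were infected ip with 5×10^4 T. brucei EATRO 110 organisms in fresh mouse blood diluted with minimum essential medium. Groups of 5 or 10 received a single ip dose in normal saline (solution or milled suspension, 20 μL/g) 6 h post-infection. Deaths within 72 h were scored as toxic. Survivors aparasitemic at 28 days (tail-blood wet films, phase contrast) counted as cures. ED50 was computed by Bliss/Litchfield–Wilcoxon, excluding toxic dosages.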

Test [10] relates to Mus musculus. Put plainly: Compound was tested for Trypanocidal Activity in mice at 40 mg/kg; toxic deaths; 1/5.
Test [11] has as its system Mus musculus. In words: Compound was tested for Trypanocidal Activity in mice at 10 mg/kg; 19/20.
Test [12] deals with Mus musculus. Put plainly: Compound was tested for Trypanocidal Activity in mice at 100 mg/kg; 0/5.
The subject of test [13] is Mus musculus. In words: Compound was tested for Trypanocidal Activity in mice at 15 mg/kg; 0/5.
In test [14] the test system is Mus musculus. In words: Compound was tested ffor Trypanocidal Activity in mice at 500 mg/kg; 0/5.
Test [15] deals with Mus musculus. In words: Compound was tested for Trypanocidal Activity in mice at 40 mg/kg; 0/5.
The test system of test [16] is Mus musculus. Put plainly: Compound was tested for Trypanocidal Activity in mice at 25 mg/kg; 0/15.
Test [17] has as its system Mus musculus. Put plainly: Compound was tested for Trypanocidal Activity in mice at 15 mg/kg; 16/20.
Test [18] has as its system Mus musculus. Put plainly: Compound was tested for Trypanocidal Activity in mice at 25 mg/kg; 7/10.
The subject of test [19] is Mus musculus. Put plainly: Compound was tested for Trypanocidal Activity in mice at 10 mg/kg; 14/20.
Test [20] has as its system Mus musculus. Put plainly: Compound was tested for Trypanocidal Activity in mice at 40 mg/kg; 1/5.
The subject of test [21] is Mus musculus. In words: Compound was tested for Trypanocidal Activity in mice at 4 mg/kg; 0/5.
Test [22] has as its system Mus musculus. Put plainly: Compound was tested for Trypanocidal Activity in mice at 6 mg/kg; 9/20.
Test [23] has as its system Mus musculus. Put plainly: Compound was tested for Trypanocidal Activity in mice at 15 mg/kg; 19/20.
In test [24] the test system is Mus musculus. Put plainly: Compound was tested for Trypanocidal Activity in mice at 2.5 mg/kg; 1/10.
The test system of test [25] is Mus musculus. Put plainly: Compound was tested for Trypanocidal Activity in mice at 1.5 mg/kg; 0/10.
The test system of test [26] is Mus musculus. Put plainly: Compound was tested for Trypanocidal Activity in mice at 25 mg/kg; 18/20.
The test system of test [27] is Mus musculus. Put plainly: Compound was tested for Trypanocidal Activity in mice at 10 mg/kg; 20/20.
In test [28] the test system is Mus musculus. Put plainly: Compound was tested for Trypanocidal Activity in mice at 40 mg/kg; 10/10.
The subject of test [29] is Mus musculus. In words: Compound was tested for Trypanocidal Activity in mice at 4 mg/kg; 10/20.
The test system of test [30] is Mus musculus. In words: Compound was tested for Trypanocidal Activity in mice at 60 mg/kg; 3/5.
Test [31] has as its system Mus musculus. Put plainly: Compound was tested for Trypanocidal Activity in mice at 6 mg/kg; 17/20.
Test [32] concerns Mus musculus. Put plainly: Compound was tested for Trypanocidal Activity in mice at 15 mg/kg; 4/15.
In test [33] the test system is Mus musculus. In words: Compound was tested for Trypanocidal Activity in mice at 25 mg/kg; 10/15.
Test [34] relates to Mus musculus. In words: Compound was tested for Trypanocidal Activity in mice at 10 mg/kg; 0/5.
Test [35] deals with Mus musculus. In words: Compound was tested for Trypanocidal Activity in mice at 40 mg/kg; 5/5.
In test [36] the test system is Mus musculus. Put plainly: Compound was tested for Trypanocidal Activity in mice at 15 mg/kg; 9/10.
Test [37] relates to Mus musculus. Put plainly: Compound was tested for Trypanocidal Activity in mice at 2.5 mg/kg; 15/30.
The test system of test [38] is Mus musculus. In words: Compound was tested for Trypanocidal Activity in mice at 25 mg/kg; toxic deaths; 8/10.
In test [39] the test system is Mus musculus. In words: Compound was tested for Trypanocidal Activity in mice at 1.5 mg/kg; 3/30.
Test [40] deals with Mus musculus. Put plainly: Compound was tested for Trypanocidal Activity in mice at 10 mg/kg; 10/10.
Test [41] deals with Mus musculus. In words: Compound was tested for Trypanocidal Activity in mice at 6 mg/kg; 9/10.
Test [42] has as its system Mus musculus. In words: Compound was tested for Trypanocidal Activity in mice at 4 mg/kg; 22/30.
For test [43], the system named is Mus musculus. Put plainly: Compound was tested for Trypanocidal Activity in mice at 15 mg/kg; 11/20.
In test [44] the test system is Mus musculus. In words: Compound was tested for Trypanocidal Activity in mice at 25 mg/kg; 4/5.
Test [45] relates to Mus musculus. Put plainly: Compound was tested for Trypanocidal Activity in mice at 10 mg/kg; 1/20.
Test [46] deals with Mus musculus. Put plainly: Compound was tested for Trypanocidal Activity in mice at 6 mg/kg; 0/10.

One may read the ED50 as the dose at which the effect has come halfway, by size or by number of responders. Low values mean an effect at a small dose, high ones a need for a large dose. Consider `C/C(=N\NC(=N)N)c1cc(N)cc(/C(C)=N/NC(=N)N)c1.Cl`, for which the “Mice cured (number)” value in the test with Mus musculus [1] amounted to 10. In addition, the Cures/total in the test on Mus musculus [2] stood at 21; in the test with Mus musculus [3], 0; in the test with Mus musculus [4], 10; in the test on Mus musculus [5], 2; in the test on Mus musculus [6] it was 20; in the test with Mus musculus [7], 0. Also, the Cures/total with Mus musculus [8] is listed as 26; with Mus musculus [10], 1; with Mus musculus [11], 19. In the test listed under Mus musculus [9], this compound showed an ED50 of 2.8 mg/kg.
As for `C/C(=N\NC(=N)N)c1cc(/C(C)=N/NC(=N)N)c(O)cc1O.Cl`, the Cures/total in the test on Mus musculus [12], with Mus musculus [13], with Mus musculus [14] and in the test with Mus musculus [15] was 0 each time.
For `CCCC/C(=N\NC(=N)N)c1cccc(/C(CCCC)=N/NC(=N)N)c1.Cl`, the Cures/total with Mus musculus [16], with Mus musculus [15] and in the test on Mus musculus [7] was 0 in each case.
Take `C/C(=N\NC(=N)N)c1cc(O)cc(/C(C)=N/NC(=N)N)c1.Cl`: the Cures/total in the test on Mus musculus [17] is listed as 16; in the test on Mus musculus [18] it was 7; in the test with Mus musculus [19] it was 14; in the test with Mus musculus [20], 1; with Mus musculus [21] it was 0; in the test on Mus musculus [7], 0. In the test with Mus musculus [22], this compound showed a Cures/total of 9. In the test listed under Mus musculus [9], this compound had an ED50 of 7.3 mg/kg.
Regarding `C/C(=N\NC(=N)N)c1cccc(/C(C)=N/NC(=N)N)n1.Cl`, the Cures/total came to 19 with Mus musculus [23]; 1 in the test with Mus musculus [24]; 0 in the test with Mus musculus [25]; 18 in the test on Mus musculus [26]; 0 with Mus musculus [12]; 20 in the test with Mus musculus [27]. Moreover, the Cures/total is given as 10 with Mus musculus [28], 10 in the test with Mus musculus [29], 3 in the test on Mus musculus [30] and 17 with Mus musculus [31]. In the test listed under Mus musculus [9], it took a dose of 4.1 mg/kg to reach the 50% effect level (ED50).
Regarding `C/C(=N\NC(=N)N)c1ccc([N+](=O)[O-])c(/C(C)=N/NC(=N)N)c1.Cl`, the Cures/total with Mus musculus [32] turned out to be 4; in the test on Mus musculus [33] it was 10; in the test with Mus musculus [34], 0; in the test with Mus musculus [35], 5; with Mus musculus [7], 0. This compound registered an ED50 in the test listed under Mus musculus [9] of 20 mg/kg.
For the compound `CC(=O)Nc1cc(/C(C)=N/NC(=N)N)cc(/C(C)=N/NC(=N)N)c1.Cl`, the Cures/total in the test with Mus musculus [36] amounted to 9; in the test on Mus musculus [37], 15; with Mus musculus [3] it was 0; in the test on Mus musculus [38], 8; in the test with Mus musculus [39], 3; with Mus musculus [40] it was 10. Also, the Cures/total with Mus musculus [15] stood at 0; with Mus musculus [41], 9; in the test on Mus musculus [42] it was 22.
`C/C(=N\NC(=N)N)c1cncc(/C(C)=N/NC(=N)N)c1.Cl`: the Cures/total in the test on Mus musculus [43] is listed as 11; in the test on Mus musculus [44] it was 4; with Mus musculus [45], 1; in the test on Mus musculus [20], 1; in the test on Mus musculus [46] it was 0.

The record behind these values is ChEMBL document CHEMBL1122798, “Trypanocidal 1,3-arylene diketone bis(guanylhydrazone)s. Structure-activity relationships among substituted and heterocyclic analogues” (1984).
